# In ChEMBL document CHEMBL3227986, “Design of species- or isozyme-specific enzyme inhibitors. 1. Effect of thymidine substituents on affinity for the thymidine site of hamster cytoplasmic thymidine kinase” (J Med Chem, 1979):
# Active and inactive are the calls of the source. The calls are words filed in the database; no cut-off is given here.
# How the values were obtained:
# [1] = target: T1, Thymidine kinase, cytosolic (Cricetulus griseus) (UniProt P09768); experiment: Inhibition of thymidine kinase in BHK21 (C13) cells using thymidine as substrate assessed as formation of TMP at 7.2 mM; type: cell-based; conditions: Mesocricetus auratus
# T1 sequence (whole entry): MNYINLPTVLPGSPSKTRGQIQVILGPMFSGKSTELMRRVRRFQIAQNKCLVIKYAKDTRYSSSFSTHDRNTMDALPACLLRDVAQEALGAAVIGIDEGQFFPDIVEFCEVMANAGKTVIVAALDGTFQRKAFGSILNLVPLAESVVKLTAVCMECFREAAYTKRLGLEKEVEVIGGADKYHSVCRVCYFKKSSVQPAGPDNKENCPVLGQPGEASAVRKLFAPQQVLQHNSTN
# How it was run: (§1)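 BHK21(C13) 100000g supernatant in Tris-HCl 0.05 M pH 8.0, ATP 5 mM, MgCl2 2.5 mM, [14C]thymidine 3.6 μM, 10 min at 37 °C. Reaction stopped by boiling; [14C]TMP bound to DEAE-cellulose disks and counted by liquid scintillation, corrected for unincubated blanks.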
# [2] = target: T1, Thymidine kinase, cytosolic (Cricetulus griseus); experiment: Inhibition of thymidine kinase in BHK21 (C13) cells using thymidine as substrate assessed as formation of TMP at 14.4 mM; type: cell-based; conditions: Mesocricetus auratus; how it was run: as §1
# [3] = target: T1, Thymidine kinase, cytosolic (Cricetulus griseus); experiment: Inhibition of thymidine kinase in BHK21 (C13) cells using thymidine as substrate assessed as formation of TMP at 0.1 mM; type: cell-based; conditions: Mesocricetus auratus; how it was run: as §1
# [4] = target: T1, Thymidine kinase, cytosolic (Cricetulus griseus); experiment: Inhibition of thymidine kinase in BHK21 (C13) cells using thymidine as substrate assessed as formation of TMP at 0.2 mM; type: cell-based; conditions: Mesocricetus auratus; how it was run: as §1
# [5] = target: T2, Thymidine kinase, cytosolic (Homo sapiens) (UniProt P04183); experiment: Inhibition of human cytoplasmic thymidine kinase using [14C]thymidine after 10 mins by liquid scintillation spectrometer analysis relative to control in presence of Mg2+
# T2 sequence (whole entry): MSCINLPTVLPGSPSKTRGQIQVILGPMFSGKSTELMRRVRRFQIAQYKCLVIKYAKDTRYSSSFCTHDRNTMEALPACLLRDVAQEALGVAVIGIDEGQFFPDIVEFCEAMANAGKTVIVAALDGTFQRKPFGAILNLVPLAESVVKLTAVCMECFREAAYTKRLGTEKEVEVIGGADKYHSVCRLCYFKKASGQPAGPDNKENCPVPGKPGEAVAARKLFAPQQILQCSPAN
# [6] = target: T1, Thymidine kinase, cytosolic (Cricetulus griseus); experiment: Inhibition of thymidine kinase in BHK21 (C13) cells using [14C]thymidine after 10 mins by liquid scintillation spectrometer analysis relative to control in presence of Mg2+; type: cell-based; conditions: Mesocricetus auratus
# How it was run: (§2)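 BHK21(C13) high-speed supernatant, 10 min at 37 °C, [14C]TMP on DEAE-cellulose disks, scintillation counting. Phosphate donors (nucleoside triphosphates 5 mM, giving 2.5 mM Mg2+ triphosphates) tested with 14.4 μM [14C]thymidine. Inhibitor assays used 0.19 mM [14C]thymidine: 5-iodo nucleosides at 0.19 mM with saturating Mg2+-ATP, or dCTP 5 mM with ATP 5 mM and MgCl2 7.5 mM.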
# [7] = target: T3, Thymidine kinase 2, mitochondrial (Homo sapiens) (UniProt O00142); experiment: Inhibition of human mitochondrial thymidine kinase using [14C]thymidine after 10 mins by liquid scintillation spectrometer analysis relative to control in presence of Mg2+
# T3 sequence (whole entry): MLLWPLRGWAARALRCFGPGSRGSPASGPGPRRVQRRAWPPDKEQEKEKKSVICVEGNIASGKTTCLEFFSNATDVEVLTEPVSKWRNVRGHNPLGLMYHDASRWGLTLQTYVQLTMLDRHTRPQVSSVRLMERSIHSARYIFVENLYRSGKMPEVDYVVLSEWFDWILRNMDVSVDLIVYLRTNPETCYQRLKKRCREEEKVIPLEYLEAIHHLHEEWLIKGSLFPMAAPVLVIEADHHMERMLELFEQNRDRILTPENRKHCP
# [8] = target: T3, Thymidine kinase 2, mitochondrial (Homo sapiens); experiment: Effect on human mitochondrial thymidine kinase using [14C]thymidine at 2 mM after 10 mins by liquid scintillation spectrometer analysis relative to control in presence of Mg2+
# [9] = target: T1, Thymidine kinase, cytosolic (Cricetulus griseus); experiment: Effect on thymidine kinase in BHK21 (C13) cells using [14C]thymidine at 5 mM after 10 mins by liquid scintillation spectrometer analysis relative to control in presence of Mg2+; type: cell-based; conditions: Mesocricetus auratus; how it was run: as §2
# [10] = target: T2, Thymidine kinase, cytosolic (Homo sapiens); experiment: Effect on human cytoplasmic thymidine kinase using [14C]thymidine at 2 mM after 10 mins by liquid scintillation spectrometer analysis relative to control in presence of Mg2+
# [11] = target: T1, Thymidine kinase, cytosolic (Cricetulus griseus); experiment: Inhibition of thymidine kinase in BHK21 (C13) cells using [14C]thymidine at 100 to 200 uM after 10 mins by liquid scintillation spectrometer analysis relative to control in presence of Mg2+; type: cell-based; conditions: Mesocricetus auratus
# [12] = target: T1, Thymidine kinase, cytosolic (Cricetulus griseus); experiment: Inhibition of thymidine kinase in BHK21 (C13) cells using thymidine as substrate assessed as formation of TMP at 10 mM; type: cell-based; conditions: Mesocricetus auratus; how it was run: as §1
# [13] = target: T1, Thymidine kinase, cytosolic (Cricetulus griseus); experiment: Inhibition of thymidine kinase in BHK21 (C13) cells using thymidine as substrate assessed as formation of TMP at 5 mM; type: cell-based; conditions: Mesocricetus auratus; how it was run: as §1
# [14] = target: T1, Thymidine kinase, cytosolic (Cricetulus griseus); experiment: Inhibition of thymidine kinase in BHK21 (C13) cells using thymidine as substrate assessed as formation of TMP at 6.8 mM; type: cell-based; conditions: Mesocricetus auratus; how it was run: as §1
# [15] = target: T1, Thymidine kinase, cytosolic (Cricetulus griseus); experiment: Inhibition of thymidine kinase in BHK21 (C13) cells using thymidine as substrate assessed as formation of TMP at 3.4 mM; type: cell-based; conditions: Mesocricetus auratus; how it was run: as §1
# [16] = target: T1, Thymidine kinase, cytosolic (Cricetulus griseus); experiment: Activity at thymidine kinase in BHK21 (C13) cells at 60 uM after 30 mins relative to thymidine; type: cell-based; conditions: Mesocricetus auratus
# How it was run: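 Radiolabeled thymidine or 2'-deoxyuridine derivatives tested as substrates: 40 μL BHK21(C13) 100000g supernatant, Tris-HCl 0.05 M pH 8.0, ATP 5 mM, MgCl2 2.5 mM, no thymidine, 30 min at 37 °C. Products separated by paper electrophoresis in 0.05 M triethylammonium bicarbonate pH 7.6; radioactivity counted in the TMP region.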
# [17] = target: T1, Thymidine kinase, cytosolic (Cricetulus griseus); experiment: Inhibition of thymidine kinase in BHK21 (C13) cells using [14C]thymidine at 200 uM after 10 mins by liquid scintillation spectrometer analysis relative to control in presence of Mg2+; type: cell-based; conditions: Mesocricetus auratus
# [18] = target: T1, Thymidine kinase, cytosolic (Cricetulus griseus); experiment: Inhibition of thymidine kinase in BHK21 (C13) cells using thymidine as substrate assessed as formation of TMP at 15.5 mM; type: cell-based; conditions: Mesocricetus auratus; how it was run: as §1
# [19] = target: T1, Thymidine kinase, cytosolic (Cricetulus griseus); experiment: Inhibition of thymidine kinase in BHK21 (C13) cells using thymidine as substrate assessed as formation of TMP at 7.8 mM; type: cell-based; conditions: Mesocricetus auratus; how it was run: as §1
# [20] = target: T3, Thymidine kinase 2, mitochondrial (Homo sapiens); experiment: Inhibition of human mitochondrial thymidine kinase using [14C]thymidine at 0.19 mM after 10 mins by liquid scintillation spectrometer analysis relative to control in presence of Mg2+
structure (smiles),measurement,setting,value
CCn1c(=O)ccn([C@H]2C[C@H](O)[C@@H](CO)O2)c1=O,inhibition,[1],24%
same,inhibition,[2],45%
CCCn1c(=O)c(C)cn([C@H]2C[C@H](O)[C@@H](CO)O2)c1=O,inhibition,[3],16%
same,inhibition,[4],34%
Nc1ccn([C@H]2C[C@H](O)[C@@H](COP(=O)(O)OP(=O)(O)OP(=O)(O)O)O2)c(=O)n1,inhibition,[5],15%
same,inhibition,[6],27%
same,inhibition,[7],82%
Nc1nc(=O)c2ncn([C@@H]3O[C@H](COP(=O)(O)OP(=O)(O)OP(=O)(O)O)[C@@H](O)[C@@H]3O)c2[nH]1,Activity,[8],46%
same,Activity,[9],6%
same,Activity,[10],36%
"CCC(=O)NCC(OP(=O)(O)OP(=O)(O)OP(=O)(O)O)[C@H]1O[C@@H](n2cc(C)c(=O)[nH]c2=O)C[C@@H]1O (single isomer, unassigned)",inhibition,[11],Active
CCNc1ccn([C@H]2C[C@H](O)[C@@H](CO)O2)c(=O)n1,inhibition,[12],38%
same,inhibition,[13],24%
CCn1c(=O)c(C)cn([C@H]2C[C@H](O)[C@@H](CO)O2)c1=O,inhibition,[3],13%
same,inhibition,[4],26%
CCNc1cn([C@H]2C[C@H](O)[C@@H](CO)O2)c(=O)[nH]c1=O,inhibition,[14],25%
same,inhibition,[15],13%
CC(=O)NCCCC(=O)Nc1cn([C@H]2C[C@H](O)[C@@H](CO)O2)c(=O)[nH]c1=O,Activity,[16],< 0.25%
CC(=O)Nc1cn([C@H]2C[C@H](O)[C@@H](COP(=O)(O)OP(=O)(O)OP(=O)(O)O)O2)c(=O)[nH]c1=O,inhibition,[17],Active
"CCC(=O)NCC(OP(=O)(O)OP(=O)(O)OP(=O)(O)O)[C@H]1O[C@@H](n2cc(C)c(=O)[nH]c2=O)C[C@@H]1O (single isomer, unassigned; more polar)",inhibition,[11],Active
CCCn1c(=O)ccn([C@H]2C[C@H](O)[C@@H](CO)O2)c1=O,inhibition,[18],36%
same,inhibition,[19],18%
CCNc1cn([C@H]2C[C@H](O)[C@@H](COP(=O)(O)OP(=O)(O)OP(=O)(O)O)O2)c(=O)[nH]c1=O,inhibition,[17],Active
Nc1nc(=O)n([C@H]2C[C@H](O)[C@@H](CO)O2)cc1I,inhibition,[20],64%
O=c1[nH]c(=O)n([C@H]2C[C@H](O)[C@@H](CO)O2)cc1I,inhibition,[20],31%
